From ChEMBL document CHEMBL4308899, “Design, synthesis and QSAR study of 2'-hydroxy-4'-alkoxy chalcone derivatives that exert cytotoxic activity by the mitochondrial apoptotic pathway” (Bioorg Med Chem, 2019)
The source made the active and inactive calls. The rule behind the calls is not given here.

Legend:
[1] = Antiproliferative activity against human HF6 cells after 48 hrs by CellTiter 96 AQueous one solution cell proliferation assay; type: functional, cell-based
MCF7 = experiment: Antiproliferative activity against human MCF7 cells after 48 hrs by CellTiter 96 AQueous one solution cell proliferation assay; type: functional, cell-based; settings: MCF7, 48 h
Procedure, shortened: (§1)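 Cells plated at 8000/well; test agents dissolved in DMSO and tested at 80, 8, 0.8, 0.08 and 0.008 μg/mL for 48 h at 37°C, 5% CO2. PC3 and CaSki were grown in RPMI-1640, MCF7 in Eagle's MEM, with 10% FBS and 2 mM glutamine. Podophyllotoxin served as positive control. Viability read by MTS-type reagent absorbance at 450 nm. Triplicates in three independent experiments; IC50 by regression.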

PC-3 [2] = experiment: Antiproliferative activity against human PC3 cells after 48 hrs by CellTiter 96 AQueous one solution cell proliferation assay; type: functional, cell-based; settings: PC-3, 48 h; procedure, shortened: as §1
Ca-Ski = experiment: Antiproliferative activity against human CaSki cells after 48 hrs by CellTiter 96 AQueous one solution cell proliferation assay; type: functional, cell-based; procedure, shortened: as §1
BJ = experiment: Cytotoxicity against human BJ cells after 48 hrs by CellTiter 96 AQueous one solution cell proliferation assay; type: cell-based
PC-3 [3] = experiment: Cell cycle arrest in human PC3 cells assessed as accumulation at G2/M phase at 8.2 uM after 48 hrs by RNAse/propidium iodide staining-based flow cytometric analysis (reference value: 24.9%); type: functional
PC-3 [4] = experiment: Induction of apoptosis in human PC3 cells assessed as plasma membrane blebbing at IC50 after 48 hrs by acridine orange/ethidium bromide staining-based epifluorescence microscopic analysis; type: functional, cell-based
PC-3 [5] = experiment: Cell cycle arrest in human PC3 cells assessed as accumulation at G1 phase at 8.2 uM after 48 hrs by RNAse/propidium iodide staining-based flow cytometric analysis (reference value: 55.6%); type: functional
PC-3 [6] = experiment: Induction of apoptosis in human PC3 cells assessed as upregulation of Bax mRNA expression after 48 hrs by RT-PCR analysis; type: functional, cell-based
Procedure, shortened: (§2)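 PC3 cells (1.25×10^5) were treated 48 h, then RNA was isolated. Bcl-2 and Bax mRNA were measured by RT-PCR with GAPDH as internal control.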

PC-3 [7] = experiment: Induction of apoptosis in human PC3 cells assessed as increase in caspase 3/7 activity by Caspase 3/7-Glo luminescence assay; type: functional, cell-based
Procedure, shortened: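 PC3 cells (8000) were treated, and caspase-3/7 activity was then read by Caspase-Glo 3/7 luminescence. Results are relative luminescence units versus untreated control; paclitaxel was included as a comparator.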

PC-3 [8] = experiment: Cell cycle arrest in human PC3 cells assessed as accumulation at sub-G1 phase at 8.2 uM after 48 hrs by RNAse/propidium iodide staining-based flow cytometric analysis (reference value: 0.00%); type: functional
PC-3 [9] = experiment: Cell cycle arrest in human PC3 cells assessed as accumulation at S phase at 8.2 uM after 48 hrs by RNAse/propidium iodide staining-based flow cytometric analysis (reference value: 19.7%); type: functional
PC-3 [10] = experiment: Induction of apoptosis in human PC3 cells assessed as chromatin condensation at IC50 after 48 hrs by acridine orange/ethidium bromide staining-based epifluorescence microscopic analysis; type: functional, cell-based
PC-3 [11] = experiment: Induction of apoptosis in human PC3 cells assessed as down regulation of Bcl2 mRNA expression after 48 hrs by RT-PCR analysis; type: functional, cell-based; procedure, shortened: as §2
PC-3 [12] = experiment: Induction of apoptosis in human PC3 cells assessed as formation of apoptotic bodies at IC50 after 48 hrs by acridine orange/ethidium bromide staining-based epifluorescence microscopic analysis; type: functional, cell-based
PC-3 [13] = experiment: Cell cycle arrest in human PC3 cells assessed as accumulation at S phase at 13.75 uM after 48 hrs by RNAse/propidium iodide staining-based flow cytometric analysis (reference value: 19.7%); type: functional
PC-3 [14] = experiment: Cell cycle arrest in human PC3 cells assessed as accumulation at sub-G1 phase at 13.75 uM after 48 hrs by RNAse/propidium iodide staining-based flow cytometric analysis (reference value: 0.00%); type: functional
PC-3 [15] = experiment: Cell cycle arrest in human PC3 cells assessed as accumulation at G1 phase at 13.75 uM after 48 hrs by RNAse/propidium iodide staining-based flow cytometric analysis (reference value: 55.6%); type: functional
PC-3 [16] = experiment: Cell cycle arrest in human PC3 cells assessed as accumulation at G2/M phase at 13.75 uM after 48 hrs by RNAse/propidium iodide staining-based flow cytometric analysis (reference value: 24.9%); type: functional
PC-3 [17] = experiment: Cell cycle arrest in human PC3 cells assessed as accumulation at S phase at 0.12 uM after 48 hrs by RNAse/propidium iodide staining-based flow cytometric analysis (reference value: 19.7%); type: functional
PC-3 [18] = experiment: Cell cycle arrest in human PC3 cells assessed as accumulation at sub-G1 phase at 0.12 uM after 48 hrs by RNAse/propidium iodide staining-based flow cytometric analysis (reference value: 0.00%); type: functional
PC-3 [19] = experiment: Induction of apoptosis in human PC3 cells assessed as plasma membrane blebbing at 0.005 uM after 48 hrs by acridine orange/ethidium bromide staining-based epifluorescence microscopic analysis; type: functional, cell-based
Procedure, shortened: (§3)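 PC3 cells, 25000 per well in 24-well plates, treated 48 h; H2O2 30 min served as apoptosis control, boiling at 95°C for 10 sec as necrosis control. Cells then exposed to acridine orange/ethidium bromide (100 μg/mL each) and examined by fluorescence microscopy. Scored by nuclear morphology: chromatin condensation, orange condensed chromatin (late apoptosis), apoptotic bodies.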

PC-3 [20] = experiment: Induction of apoptosis in human PC3 cells assessed as chromatin condensation at 0.005 uM after 48 hrs by acridine orange/ethidium bromide staining-based epifluorescence microscopic analysis; type: functional, cell-based; procedure, shortened: as §3
PC-3 [21] = experiment: Cell cycle arrest in human PC3 cells assessed as accumulation at G2/M phase at 0.12 uM after 48 hrs by RNAse/propidium iodide staining-based flow cytometric analysis (reference value: 24.9%); type: functional
PC-3 [22] = experiment: Induction of apoptosis in human PC3 cells assessed as formation of apoptotic bodies at 0.005 uM after 48 hrs by acridine orange/ethidium bromide staining-based epifluorescence microscopic analysis; type: functional, cell-based; procedure, shortened: as §3
PC-3 [23] = experiment: Cell cycle arrest in human PC3 cells assessed as accumulation at G1 phase at 0.12 uM after 48 hrs by RNAse/propidium iodide staining-based flow cytometric analysis (reference value: 55.6%); type: functional
PC-3 [24] = experiment: Antiproliferative activity against human PC3 cells after 72 hrs by CyQuant dye-based assay; type: functional, cell-based; settings: PC-3, 72 h
PC-3 [25] = experiment: Cell cycle arrest in human PC3 cells assessed as accumulation at G2/M phase at 11.81 uM after 48 hrs by RNAse/propidium iodide staining-based flow cytometric analysis (reference value: 24.9%); type: functional
PC-3 [26] = experiment: Cell cycle arrest in human PC3 cells assessed as accumulation at G1 phase at 11.81 uM after 48 hrs by RNAse/propidium iodide staining-based flow cytometric analysis (reference value: 55.6%); type: functional
PC-3 [27] = experiment: Cell cycle arrest in human PC3 cells assessed as accumulation at sub-G1 phase at 11.81 uM after 48 hrs by RNAse/propidium iodide staining-based flow cytometric analysis (reference value: 0.00%); type: functional
PC-3 [28] = experiment: Cell cycle arrest in human PC3 cells assessed as accumulation at S phase at 11.81 uM after 48 hrs by RNAse/propidium iodide staining-based flow cytometric analysis (reference value: 19.7%); type: functional

SMILES | IC50 [1] [µM] | IC50 (MCF7) [µM] | IC50 (PC-3 [2]) [µM] | IC50 (Ca-Ski) [µM] | IC50 (BJ) [µM] | also measured
COc1ccc(C(=O)/C=C/c2ccccc2)c(O)c1I | > 50 | > 50 | 34 | > 50 |  | 
COc1ccc(C(=O)CCc2ccccc2)c(O)c1 | > 50 | > 50 | > 50 | > 50 |  | 
COc1cc(O)c(C(=O)/C=C/c2ccccc2)cc1I | > 50 | > 50 | > 50 | > 50 |  | 
CCCOc1ccc(C(=O)/C=C/c2ccccc2)c(O)c1 |  | > 50 | 8.08 | > 50 | 16 | 
CCOc1ccc(C(=O)/C=C/c2ccccc2)c(O)c1 |  | > 50 | 8.2 |  | 208 | Activity (PC-3 [3]): 50.1%; Activity (PC-3 [4]): Active; Activity (PC-3 [5]): 24.3%; Activity (PC-3 [6]): Active; Activity (PC-3 [7]): Active; Activity (PC-3 [8]): 17.9%; Activity (PC-3 [9]): 7.69%; Activity (PC-3 [10]): Active; Activity (PC-3 [11]): Active; Activity (PC-3 [12]): Active
O=C(/C=C/c1ccccc1)c1ccc(O)cc1O [2',4'-DIHYDROXYCHALCONE] |  | > 50 | 13.8 |  | 262 | Activity (PC-3 [13]): 10.7%; Activity (PC-3 [4]): Active; Activity (PC-3 [14]): 16.3%; Activity (PC-3 [6]): Active; Activity (PC-3 [7]): Active; Activity (PC-3 [10]): Active; Activity (PC-3 [15]): 32.2%; Activity (PC-3 [16]): 40.8%; Activity (PC-3 [11]): Active; Activity (PC-3 [12]): Active
COc1cc([C@@H]2c3cc4c(cc3[C@H](O)[C@H]3COC(=O)[C@H]23)OCO4)cc(OC)c1OC [PODOFILOX] | 0.0369 | 0.28 | 0.12 | 0.3 | 5 | Activity (PC-3 [17]): 9.82%; Activity (PC-3 [18]): 35.6%; Activity (PC-3 [19]): Active; Activity (PC-3 [20]): Active; Activity (PC-3 [21]): 47%; Activity (PC-3 [22]): Active; Activity (PC-3 [23]): 8.31%
COc1ccc(C(=O)/C=C/c2ccccc2)c(O)c1Br | > 50 | > 50 | 47.8 | > 50 |  | 
COc1cc(O)c(C(=O)/C=C/c2ccccc2)cc1Br | 38.9 | > 50 | > 50 | > 50 |  | 
O=C(/C=C/c1ccccc1O)c1ccccc1O |  |  |  |  |  | IC50 (PC-3 [24]): 10.3 µM
O=C(/C=C/c1ccccc1)c1ccc(OCc2ccccc2)cc1O |  | > 50 | 34.7 | > 50 |  | 
CC(=O)Oc1ccc(C(=O)/C=C/c2ccccc2)c(O)c1 | > 50 | > 50 | 10 | > 50 | 21.3 | 
COc1ccc(C(=O)/C=C/c2ccccc2)c(O)c1 | > 50 | > 50 | 11.8 |  | 239 | Activity (PC-3 [25]): 27.1%; Activity (PC-3 [4]): Active; Activity (PC-3 [6]): Active; Activity (PC-3 [26]): 46.8%; Activity (PC-3 [7]): Active; Activity (PC-3 [27]): 13.6%; Activity (PC-3 [10]): Active; Activity (PC-3 [28]): 16%; Activity (PC-3 [11]): Active; Activity (PC-3 [12]): Active
